Results from different studies.
Lines come from different studies, so protocols differ.
Target: Hormonally up-regulated neu tumor-associated kinase (HUNK, Homo sapiens, UniProt P57058)
Sequence (P57058 1-714, as in one of the studies): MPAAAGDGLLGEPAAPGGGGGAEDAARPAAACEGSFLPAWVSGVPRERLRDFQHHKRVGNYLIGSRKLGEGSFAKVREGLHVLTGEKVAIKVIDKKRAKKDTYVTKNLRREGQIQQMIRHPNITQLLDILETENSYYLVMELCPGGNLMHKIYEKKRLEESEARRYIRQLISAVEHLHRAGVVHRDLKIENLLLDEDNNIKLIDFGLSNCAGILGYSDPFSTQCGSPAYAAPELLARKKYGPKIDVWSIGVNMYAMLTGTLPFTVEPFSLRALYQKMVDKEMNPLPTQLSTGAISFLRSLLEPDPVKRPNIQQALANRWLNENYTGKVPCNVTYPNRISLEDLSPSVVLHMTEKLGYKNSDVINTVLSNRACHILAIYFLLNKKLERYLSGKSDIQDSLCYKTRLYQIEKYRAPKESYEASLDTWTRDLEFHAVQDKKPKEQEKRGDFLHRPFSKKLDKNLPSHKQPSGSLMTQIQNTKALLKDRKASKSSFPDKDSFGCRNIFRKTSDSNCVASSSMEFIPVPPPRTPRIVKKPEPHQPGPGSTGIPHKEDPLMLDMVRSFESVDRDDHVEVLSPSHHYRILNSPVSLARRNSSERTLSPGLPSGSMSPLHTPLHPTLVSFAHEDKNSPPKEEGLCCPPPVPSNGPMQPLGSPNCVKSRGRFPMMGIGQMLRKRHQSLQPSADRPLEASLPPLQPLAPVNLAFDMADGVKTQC

Structure (SMILES)	read-out	method	concentration	remaining binding
CCCOc1ccc([C@@H]2[C@@H](C(=O)O)[C@H](c3ccc4c(c3)OCO4)CN2CC(=O)Nc2c(CC)cccc2CC)cc1	cell-free assay	competition with immobilised ligand	1 µM	70%
O=C(NCC1CCOCC1)c1n[nH]cc1NC(=O)c1c(F)cccc1F	binding	competition with immobilised ligand	1 µM	100%
N[C@@H]1CCN(c2nccc(-c3cnn4ncccc34)n2)C1	binding		1 µM	100%
COc1cc(-c2cn(C3CCc4ccccc4N(CC(F)(F)F)C3=O)nn2)ccc1-n1ccc(C)n1 (stereo not shown)	cell-free assay	competition with immobilised ligand	1 µM	100%
O=C(NCCCN1CCOCC1)c1ccc(Nc2ncc(Cl)c(-c3ccc(Cl)s3)n2)cc1	binding	competition with immobilised ligand	1 µM	100%
C=CC(=O)N1CCC(C(=O)NCC(=O)N2CCN(c3nc(-c4cnc(N)nc4C(F)F)nc(N4CCOCC4)n3)CC2)CC1	binding	competition with immobilised ligand	1 µM	79%
CC1=C(C#N)[C@@H](c2ccc3[nH]nc(C)c3c2)C(C#N)=C(c2ccc(Cl)cc2)N1	cell-free assay	competition with immobilised ligand	1 µM	81.4%
C[C@H]1CCN(c2nccc(-c3cnn4ncccc34)n2)C1	binding		1 µM	100%
CCC(=O)N[C@H]1CC[C@@H](C(=O)N(C)c2ccc(-c3nc4ccccc4o3)cc2)C1	cell-free assay	competition with immobilised ligand	1 µM	100%
c1cncc(-c2cccc(Nc3nccc(NC4CCCCC4)n3)c2)c1	binding	competition with immobilised ligand	10 µM	100%
FC(F)(F)Oc1cccc(-c2cnc3ccc(-c4ccncc4)nn23)c1	cell-free assay	competition with immobilised ligand	5 µM	96%
CN(C)c1nccc(-c2cnn3ncccc23)n1	binding		1 µM	100%
CNC(=O)[C@@H]1CC[C@@H](n2c(-c3ccc4cnccc4c3)nc3ccc(C(=O)NCc4cccc(C(N)=O)c4)cc32)C1	binding	competition with immobilised ligand	1 µM	100%
O=C(NC[C@@H]1[C@H]2CN(C(=O)OCc3cc(C(F)(F)F)cc(C(F)(F)F)c3)C[C@@H]12)c1ccc2[nH]nnc2c1	cell-free assay	competition with immobilised ligand	1 µM	100%
COc1ccnn2ncc(-c3ccnc(N(C)C)n3)c12	binding		1 µM	100%
NS(=O)(=O)c1cc(NC(=O)Cc2ccccc2)ccc1Oc1cccc(Cl)c1	cell-free assay	competition with immobilised ligand	1 µM	84%
CN(C)c1nccc(-c2cnc3ncccn23)n1	binding		1 µM	83%
O=C(c1ccc(Nc2nccc(-c3cc4ccccc4s3)n2)cc1)N1CCC(N2CCCC2)CC1	binding	competition with immobilised ligand	1 µM	100%
CN(C)c1ncc(F)c(-c2cnn3ncccc23)n1	binding		1 µM	100%
CSc1cccnc1N1CCN(Cc2nc3ccccc3[nH]2)CC1	cell-free assay	competition with immobilised ligand	1 µM	100%
F[C@@H]1CCN(c2nccc(-c3cnn4ncccc34)n2)C1	binding		1 µM	0%
Cc1cnc(Nc2ccc(C(=O)N3CCC(N4CCCC4)CC3)cc2)nc1-c1cc2ccccc2s1	binding	competition with immobilised ligand	1 µM	100%
